In experiment [1] the target is T1, B2 bradykinin receptor (Cavia porcellus, UniProt O70526).
T1 sequence (O70526 whole entry): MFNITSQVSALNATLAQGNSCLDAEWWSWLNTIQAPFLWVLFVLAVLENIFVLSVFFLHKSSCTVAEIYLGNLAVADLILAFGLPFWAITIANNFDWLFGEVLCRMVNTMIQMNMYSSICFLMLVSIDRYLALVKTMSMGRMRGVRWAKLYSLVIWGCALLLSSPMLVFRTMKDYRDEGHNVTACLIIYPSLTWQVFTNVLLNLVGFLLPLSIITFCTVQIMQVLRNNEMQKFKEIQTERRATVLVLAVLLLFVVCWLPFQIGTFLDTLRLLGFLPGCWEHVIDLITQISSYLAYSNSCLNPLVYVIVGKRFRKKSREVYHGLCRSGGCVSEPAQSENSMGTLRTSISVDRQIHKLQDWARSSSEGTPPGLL
The experiment can be described thus: Concentration required to inhibit specific binding of [ 3H]BK (0.06 nM) to Bradykinin receptor B2 in guinea pig ileum membrane preparations by 50%. In kind it is cell membranes. Summed up: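 Ileal membranes from male Hartley guinea pigs (0.2 mg protein/mL) in TES buffer pH 6.8 with phenanthroline, bacitracin, DTT, captopril and BSA. Incubated with 0.06 nM [3H]BK plus compound for 60 min at room temperature, then filtered through GF/B and counted by scintillation.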

In experiment [2] the target is T2, B2 bradykinin receptor (Homo sapiens, UniProt P30411).
T2 sequence (P30411 whole entry): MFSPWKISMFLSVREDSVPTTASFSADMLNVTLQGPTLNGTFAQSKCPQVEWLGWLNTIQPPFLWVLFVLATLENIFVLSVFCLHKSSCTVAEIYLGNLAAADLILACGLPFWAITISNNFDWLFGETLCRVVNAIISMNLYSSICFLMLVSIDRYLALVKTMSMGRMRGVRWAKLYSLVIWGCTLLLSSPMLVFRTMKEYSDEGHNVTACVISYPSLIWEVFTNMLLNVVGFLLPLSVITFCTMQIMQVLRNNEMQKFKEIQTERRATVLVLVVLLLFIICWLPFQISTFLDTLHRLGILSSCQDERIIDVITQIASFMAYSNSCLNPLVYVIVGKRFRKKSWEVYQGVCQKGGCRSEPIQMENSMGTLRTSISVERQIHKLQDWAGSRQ
In words: Inhibition specific binding of [3H]BK (1.0 nM) to human Bradykinin receptor B2 which was expressed in CHO (Chinese hamster ovary) cells by 50%. Type of experiment: cell-based. Summed up:
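CHO (dhfr−) cells stably expressing human B2 receptor, seeded at 3.0 × 10^4 cells/well and cultured 1 day. Whole cells incubated with 1.0 nM [3H]BK plus compound for 2 h at 4 °C in HEPES/N-methyl-D-glucamine buffer pH 7.2 with bacitracin, enalaprilat and BSA. Washed, solubilized in SDS/NaOH and counted. Nonspecific binding with 1 μM BK; DMSO below 3%; three experiments.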

Usually IC50 stands for the concentration needed to halve the response being measured. A low value points to greater potency in that assay. Take `CCOc1nc2c(OCc3c(C)ccc(N(C)C(=O)CNC(=O)/C=C/c4ccc(C(=O)NC)cc4)c3C)cccc2n1C`: the IC50 on B2 bradykinin receptor [1] turned out to be 90 nM; on B2 bradykinin receptor [2], 730 nM.
For `CNC(=O)c1ccc(/C=C/C(=O)NCC(=O)N(C)c2ccc(Cl)c(COc3cccc4c(C)c(C)oc34)c2Cl)cc1`, in that order: 23 nM and 270 nM.
On the same counts, the results for `CC(=O)Nc1ccc(/C=C/C(=O)NCC(=O)N(C)c2ccc(C)c(COc3cccc4ncc(C)nc34)c2C)cn1` are 48 nM and 130 nM.
On the same counts, the results for `CNC(=O)c1ccc(/C=C/C(=O)NCC(=O)N(C)c2ccc(C)c(COc3cccc4c3nc(SC)n4C)c2C)cc1` are 9.5 nM and 79 nM.
As to `CNC(=O)c1ccc(/C=C/C(=O)NCC(=O)N(C)c2ccc(C)c(COc3cccc4c3nc(NC)n4C)c2C)cc1`, the IC50 on B2 bradykinin receptor [1] was 94 nM; at B2 bradykinin receptor [2] it was 670 nM.
For `Cc1cnc2cccc(OCc3c(Cl)ccc(N(C)C(=O)CNC(=O)/C=C/c4ccc(N5CCCC5=O)cc4)c3Cl)c2n1`, in that order: 1.1 nM and 26 nM.
On the same counts, the results for `CNC(=O)c1ccc(/C=C/C(=O)NCC(=O)N(C)c2ccc(C)c(COc3cccc4ncc(C)nc34)c2C)cc1` are 3.5 nM and 17 nM.
For `CNC(=O)c1ccc(/C=C/C(=O)NCC(=O)N(C)c2ccc(C)c(COc3cccc4c3nc(N(C)C)n4C)c2C)cc1`, in that order: 38 nM and 160 nM.
For `CCn1c(C)nc2c(OCc3c(Cl)ccc(N(C)C(=O)CNC(=O)/C=C/c4ccc(C(=O)NC)cc4)c3Cl)cccc21`, the results for the IC50 at B2 bradykinin receptor [1] and on B2 bradykinin receptor [2] were 8.9 nM and 48 nM, respectively.
For `Cc1ccc2cccc(OCc3c(C)ccc(N(C)C(=O)CNC(=O)/C=C/c4ccc(N5CCCC5=O)nc4)c3C)c2n1`, the IC50 at B2 bradykinin receptor [1] is 1.4 nM; on B2 bradykinin receptor [2] it was 39 nM.
For `CNC(=O)c1ccc(/C=C/C(=O)NCC(=O)N(C)c2ccc(C)c(COc3cccc4c3nc(COC)n4C)c2C)cc1`, in that order: 1000 nM and 9100 nM.
Regarding `CCOC(=O)Cc1nc2c(OCc3c(C)ccc(N(C)C(=O)CNC(=O)/C=C/c4ccc(C(=O)NC)cc4)c3C)cccc2n1C`, the figures for the IC50 on B2 bradykinin receptor [1] and on B2 bradykinin receptor [2] were 1100 nM and 8400 nM, respectively.
Turning to `Cc1cnc2cccc(OCc3c(Cl)ccc(N(C)C(=O)CNC(=O)/C=C/c4ccc(C(=O)N(C)C)cc4)c3Cl)c2n1`, the IC50 at B2 bradykinin receptor [1] stood at 1.9 nM; at B2 bradykinin receptor [2], 44 nM.
For `CNC(=O)c1ccc(/C=C/C(=O)NCC(=O)N(C)c2ccc(C)c(COc3cccc4ncc(C)nc34)c2C)cn1`, the values for the IC50 on B2 bradykinin receptor [1] and on B2 bradykinin receptor [2] were 18 nM and 590 nM, respectively.
On the same counts, the results for `Cc1ccc2cccc(OCc3c(Cl)ccc(N(C)C(=O)CNC(=O)/C=C/c4ccc(C(=O)Nc5ccccn5)cc4)c3Cl)c2n1` are 11 nM and 30 nM.
For the molecule `CNC(=O)c1ccc(/C=C/C(=O)NCC(=O)N(C)c2ccc(Cl)c(COc3cccc4c3nc(-c3ccccc3)n4C)c2Cl)cc1`, the concentration for half-maximal inhibition (IC50) on B2 bradykinin receptor [1] is 510 nM; at B2 bradykinin receptor [2] it was greater than 1000 nM.
In the case of `Cc1nc2c(OCc3c(Cl)ccc(N(C)C(=O)CNC(=O)/C=C/c4ccc(C(=O)N(C)C)cc4)c3Cl)cccn2c1Br`, the IC50 on B2 bradykinin receptor [2] was 2.2 nM.
On the same count and under the same terms, for `CNC(=O)c1ccc(/C=C/C(=O)NCC(=O)N(C)c2ccc(Cl)c(COc3cccn4c(Br)c(C)nc34)c2Cl)cc1` the value was 9 nM.
For the molecule `Cc1cnc2cccc(OCc3c(C)ccc(N(C)C(=O)CNC(=O)/C=C/c4ccc(C(=O)N(C)C)cc4)c3C)c2n1`, the IC50 on B2 bradykinin receptor [1] amounted to 4.1 nM; on B2 bradykinin receptor [2], 130 nM.
With `Cc1ccc2cccc(OCc3c(Cl)ccc(N(C)C(=O)CNC(=O)/C=C/c4ccc(C(=O)Nc5ccccc5)cc4)c3Cl)c2n1`, the IC50 turned out to be 6.3 nM on B2 bradykinin receptor [1] and 11 nM on B2 bradykinin receptor [2].
Take `CNC(=O)c1ccc(/C=C/C(=O)NCC(=O)N(C)c2ccc(C)c(COc3cccc4c3nc(C(C)=O)n4C)c2C)cc1`: the IC50 on B2 bradykinin receptor [1] is 200 nM; on B2 bradykinin receptor [2] it was 94 nM.
For `CNC(=O)c1ccc(/C=C/C(=O)NCC(=O)N(C)c2ccc(C)c(COc3cccc4ccc(C)nc34)c2C)cn1`, the IC50 at B2 bradykinin receptor [1] amounted to 2.2 nM; at B2 bradykinin receptor [2] it was 58 nM.

The record behind these values is ChEMBL document CHEMBL1131138, “A novel class of orally active non-peptide bradykinin B2 receptor antagonists. 3. Discovering bioisosteres of the imidazo[1,2-a] pyridine moiety” (J Med Chem, 1998).
